This is an account of results in ChEMBL document CHEMBL4265907, “Design, synthesis and pharmacological evaluation of N4,N6-disubstituted pyrimidine-4,6-diamine derivatives as potent EGFR inhibitors in non-small cell lung cancer” (Eur J Med Chem, 2018).

Experiment [1] has as its target Fibroblast growth factor receptor 1 (Homo sapiens) (UniProt P11362). Put plainly: Inhibition of N-terminal GST-tagged human FGFR1 cytoplasmic domain (398 to 822 residues) expressed in baculovirus expression system at […] using FAM-labeled peptide as substrate after 10 mins by mobility shift assay relative to control. The essentials: (§1)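 Caliper mobility-shift kinase assay. Kinase in kinase base buffer was preincubated with compound for 10 min at room temperature. FAM-labelled peptide and ATP at Km were then added, and the reaction ran at 28 °C until quenched with buffer. Screening concentration was 1 µM. Percent inhibition = (max − conversion)/(max − min) × 100, with DMSO as max and a low control as min.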

Experiment [2] concerns the target Vascular endothelial growth factor receptor 2 (Homo sapiens) (UniProt P35968). Kind of experiment: Inhibition of N-terminal GST-tagged human KDR cytoplasmic domain (790 to 1356 residues) expressed in baculovirus expression system at […] using FAM-labeled peptide as substrate after 10 mins by mobility shift assay relative to control. The essentials: as §1

Structures are written as SMILES.

Chain of Vascular endothelial growth factor receptor 2 (Homo sapiens) (P35968 whole entry, the tested form may be a part): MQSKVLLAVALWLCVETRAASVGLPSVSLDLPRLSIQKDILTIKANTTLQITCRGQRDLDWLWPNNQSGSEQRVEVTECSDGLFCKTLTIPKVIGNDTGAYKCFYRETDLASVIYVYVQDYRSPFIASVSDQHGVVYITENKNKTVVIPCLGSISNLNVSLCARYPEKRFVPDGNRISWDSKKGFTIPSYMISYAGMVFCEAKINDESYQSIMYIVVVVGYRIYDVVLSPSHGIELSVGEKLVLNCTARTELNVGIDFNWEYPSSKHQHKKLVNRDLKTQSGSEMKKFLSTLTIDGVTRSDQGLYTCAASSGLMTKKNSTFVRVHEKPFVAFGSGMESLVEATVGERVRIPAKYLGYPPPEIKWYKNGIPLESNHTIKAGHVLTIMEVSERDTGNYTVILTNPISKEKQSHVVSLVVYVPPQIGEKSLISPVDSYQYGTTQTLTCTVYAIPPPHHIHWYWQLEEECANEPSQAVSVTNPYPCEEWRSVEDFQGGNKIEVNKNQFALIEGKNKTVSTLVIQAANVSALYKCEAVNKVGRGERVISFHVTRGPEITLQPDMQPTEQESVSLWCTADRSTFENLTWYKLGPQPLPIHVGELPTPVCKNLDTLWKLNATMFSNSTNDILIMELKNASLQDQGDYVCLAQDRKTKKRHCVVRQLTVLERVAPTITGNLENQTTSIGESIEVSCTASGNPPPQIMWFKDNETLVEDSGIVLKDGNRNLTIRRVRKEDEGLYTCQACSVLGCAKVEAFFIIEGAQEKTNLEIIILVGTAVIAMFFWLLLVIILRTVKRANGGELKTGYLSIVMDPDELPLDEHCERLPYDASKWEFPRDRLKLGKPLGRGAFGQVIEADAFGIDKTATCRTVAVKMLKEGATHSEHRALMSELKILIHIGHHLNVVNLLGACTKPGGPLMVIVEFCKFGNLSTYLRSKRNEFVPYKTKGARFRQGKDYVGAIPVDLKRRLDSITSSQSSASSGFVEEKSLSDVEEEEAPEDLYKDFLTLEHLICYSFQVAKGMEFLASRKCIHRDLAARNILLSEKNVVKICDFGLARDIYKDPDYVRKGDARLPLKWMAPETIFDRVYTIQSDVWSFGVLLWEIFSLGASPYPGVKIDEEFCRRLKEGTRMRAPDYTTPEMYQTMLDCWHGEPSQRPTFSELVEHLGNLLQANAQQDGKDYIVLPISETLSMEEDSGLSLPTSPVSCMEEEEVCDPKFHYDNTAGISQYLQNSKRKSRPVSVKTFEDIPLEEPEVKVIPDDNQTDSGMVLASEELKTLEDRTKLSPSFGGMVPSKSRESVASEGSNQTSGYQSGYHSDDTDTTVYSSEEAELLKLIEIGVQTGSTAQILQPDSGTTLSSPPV

The inhibition is the drop in the measured response relative to a control, in per cent. Consider `CCOC(=O)CCC(=O)Nc1cc(Nc2ccc(C(=O)OCC)cc2)ncn1`, for which the inhibition is -4.6% in experiment [1] and 6.5% in experiment [2].

Consider `CCOC(=O)CC(=O)Nc1cc(Nc2ccc(F)cc2)ncn1`, for which the inhibition was -1.1% in experiment [1] and 1.7% in experiment [2].

Regarding `O=C(O)CCCC(=O)Nc1cc(Nc2ccccc2Br)ncn1`, the inhibition in experiment [1] was -9.3%; in experiment [2] it was 16.8%.

With `CCOC(=O)c1ccc(Nc2cc(NC(=O)CCC(=O)O)ncn2)cc1`, the results for the inhibition in experiment [1] and in experiment [2] were -5.4% and 4.9%, respectively.

On to `COc1ccc(/C=C/C(=O)Nc2cc(N3CCOCC3)ncn2)cc1`, for which the values for the inhibition in experiment [1] and in experiment [2] were -4.8% and 7.3%, respectively.

Regarding `Cc1ccc(Nc2cc(NC(=O)c3ccc(F)cc3)ncn2)cc1`, the inhibition in experiment [1] was -4.8%; in experiment [2], 10.9%.

On to `CCOC(=O)CCC(=O)Nc1cc(Nc2ccc(Cl)cc2)ncn1`, for which the inhibition in experiment [1] was -3.6%; in experiment [2], 22.5%.

In the case of `CCOc1ccc(Nc2cc(NC(=O)/C=C/c3ccccc3)ncn2)cc1`, the inhibition in experiment [1] is 1.5%; in experiment [2] it was 0.6%.

Consider `CCOC(=O)c1ccc(Nc2cc(Nc3ccc(C(=O)OCC)cc3)ncn2)cc1`, for which the inhibition came out at 0% in experiment [1] and 3.7% in experiment [2].

On to `COc1ccc(OC)c(Nc2cc(Nc3ccc(Cl)cc3)ncn2)c1`, for which the inhibition in experiment [1] is -8.2%; in experiment [2], 6.5%.

Turning to `O=C(/C=C/c1ccccc1)Nc1cc(Nc2ccc(N3CCOCC3)cc2)ncn1`, the results for the inhibition in experiment [1] and in experiment [2] were -0.3% and -5%, respectively.

As for `O=C(/C=C/c1ccc(F)cc1)Nc1cc(Nc2ccc(Cl)cc2Cl)ncn1`, the inhibition in experiment [1] is -2.9%; in experiment [2] it was 2.5%.

Turning to `COc1ccc(/C=C/C(=O)Nc2cc(Nc3ccc(Cl)cc3)ncn2)cc1`, the inhibition is -8.8% in experiment [1] and 0.9% in experiment [2].

As for `CCNc1cc(Nc2cc(OC)ccc2OC)ncn1`, the inhibition in experiment [1] was -0.4%; in experiment [2], 34.5%.

In the case of `O=C(/C=C/c1ccc(F)cc1Br)Nc1cc(N2CCOCC2)ncn1`, the inhibition in experiment [1] was -7.1%; in experiment [2], 5.7%.

Consider `CN1CCN(c2cc(NC(=O)/C=C/c3ccc(F)cc3)ncn2)CC1`, for which the inhibition is -6.1% in experiment [1] and 7.7% in experiment [2].

`CCOC(=O)c1c(Nc2cc(NC(=O)CCC(=O)OC(C)C)ncn2)sc2c1CCCC2`: the inhibition is -4.1% in experiment [1] and 16.4% in experiment [2].

Turning to `COc1cccc(Nc2cc(NC(=O)/C=C/c3ccccc3)ncn2)c1`, the results for the inhibition in experiment [1] and in experiment [2] were -0.4% and 9.3%, respectively.

As for `COc1ccc(OC)c(Nc2cc(Nc3cc(OC)ccc3OC)ncn2)c1`, the inhibition is -2.7% in experiment [1] and 13.6% in experiment [2].

On to `COc1cccc(Nc2cc(NC(=O)c3ccccc3)ncn2)c1`, for which the inhibition in experiment [1] was -6%; in experiment [2] it was -0.2%.

Take `CCOc1ccc(Nc2cc(NC(=O)c3ccc(F)cc3)ncn2)cc1`: the results for the inhibition in experiment [1] and in experiment [2] were 5.9% and 5.3%, respectively.

Regarding `O=C(/C=C/c1ccc(F)cc1Br)Nc1cc(Nc2ccc(Cl)cc2Cl)ncn1`, the inhibition was -4.6% in experiment [1] and 15.2% in experiment [2].

Regarding `Clc1cccc(Nc2cc(Nc3cccc(Cl)c3)ncn2)c1`, the inhibition in experiment [1] is -9.8%; in experiment [2] it was 0.6%.

As to `Clc1ccc(Nc2cc(Nc3ccc4[nH]ncc4c3)ncn2)cc1`, the results for the inhibition in experiment [1] and in experiment [2] were -5.3% and -1.4%, respectively.

`COc1ccc(Nc2cc(NC(=O)c3ccccc3)ncn2)c([N+](=O)[O-])c1`: the inhibition is 5.2% in experiment [1] and 8.9% in experiment [2].

For `COc1cccc(Nc2cc(Nc3cccc(Br)c3)ncn2)c1`, the inhibition in experiment [2] turned out to be 20.5%.

Consider `O=C(/C=C/c1ccc(F)cc1)Nc1cc(Nc2ccc(N3CCOCC3)cc2)ncn1`, for which the inhibition was -3.9% in experiment [1] and 1.3% in experiment [2].

In the case of `COc1ccc(Nc2cc(NC(=O)c3ccc(F)cc3)ncn2)cc1`, the inhibition was 0.5% in experiment [1] and -3.4% in experiment [2].

Regarding `CCOc1ccc(Nc2cc(NC(=O)/C=C/c3ccc(OC)cc3)ncn2)cc1`, the inhibition in experiment [1] turned out to be 0.7%; in experiment [2] it was 20.4%.

Regarding `CCCC(C)OC(=O)CCC(=O)Nc1cc(Nc2cccc(C(=O)OC(C)CCC)c2)ncn1` (configuration not stated), the inhibition is -5% in experiment [1] and 4.9% in experiment [2].

`COc1ccc(Nc2cc(NC(=O)/C=C/c3ccccc3)ncn2)c([N+](=O)[O-])c1`: the inhibition in experiment [1] was -4.9%; in experiment [2] it was 2.5%.

Consider `O=C(/C=C/c1ccc(F)cc1Br)Nc1cc(Nc2ccc(N3CCOCC3)cc2)ncn1`, for which the values for the inhibition in experiment [1] and in experiment [2] were -2.8% and 0.6%, respectively.

Consider `Fc1ccc(Nc2cc(Nc3ccc(F)cc3)ncn2)cc1`, for which the inhibition in experiment [1] was determined as 0.5%; in experiment [2], 16.8%.

On to `O=C(/C=C/c1ccccc1)Nc1cc(Nc2ccc(O)cc2)ncn1`, for which the inhibition in experiment [1] was -3.7%; in experiment [2] it was 1.3%.

In the case of `CCOC(=O)CCCC(=O)Nc1cc(Nc2cc(OC)ccc2OC)ncn1`, the inhibition in experiment [1] was -9.3%; in experiment [2], 0.9%.

As to `CCOC(=O)CCC(=O)Nc1cc(Nc2cccc(C(=O)OCC)c2)ncn1`, the inhibition in experiment [1] came out at 2.6%; in experiment [2], 19.7%.

Take `COc1ccc(/C=C/C(=O)Nc2cc(N3CCN(C)CC3)ncn2)cc1`: the inhibition was -6.1% in experiment [1] and 1.7% in experiment [2].

`O=C(O)CCC(=O)Nc1cc(Nc2cccc(Br)c2)ncn1`: the inhibition in experiment [1] was -5.3%; in experiment [2], 19.2%.

Regarding `O=C(Nc1cc(N2CCOCC2)ncn1)c1ccccc1`, the inhibition is -1.8% in experiment [1] and 10.1% in experiment [2].

Regarding `CCOC(=O)CCC(=O)Nc1cc(Nc2ccc(N3CCN(C)CC3)cc2)ncn1`, the inhibition in experiment [1] is -6.6%; in experiment [2] it was 4.9%.

Consider `COc1ccc(Nc2cc(NC(=O)/C=C/c3ccc(F)cc3Br)ncn2)c([N+](=O)[O-])c1`, for which the results for the inhibition in experiment [1] and in experiment [2] were -2.3% and 11.3%, respectively.

As for `CC(C)OC(=O)CCC(=O)Nc1cc(Nc2ccc(F)cc2)ncn1`, the inhibition is -6.5% in experiment [1] and 2.5% in experiment [2].

For `CN1CCN(c2cc(NC(=O)CCCC(=O)O)ncn2)CC1`, the inhibition in experiment [1] was -2.3%; in experiment [2] it was 13.6%.

As for `COc1ccc(/C=C/C(=O)Nc2cc(Nc3ccc(Cl)cc3Cl)ncn2)cc1`, the figures for the inhibition in experiment [1] and in experiment [2] were -4% and 6.1%, respectively.

For `CCOC(=O)CCC(=O)Nc1cc(Nc2cccc(OC)c2)ncn1`, the inhibition in experiment [1] is -7.1%; in experiment [2] it was 11.3%.

`Clc1ccc(Nc2cc(Nc3cccc(Cl)c3)ncn2)cc1`: the inhibition is -3.4% in experiment [1] and 7.3% in experiment [2].

Take `COc1cccc(Nc2cc(NC(=O)c3ccc(F)cc3)ncn2)c1`: the inhibition amounted to 4.3% in experiment [1] and 20.8% in experiment [2].

`O=C(Nc1cc(Nc2ccc(Cl)cc2)ncn1)c1ccccc1`: the inhibition in experiment [1] is -1.3%; in experiment [2], -1.4%.

Regarding `CCOc1cccc(Nc2cc(NC(=O)c3ccc(F)cc3)ncn2)c1`, the inhibition is 2.2% in experiment [1] and 6.1% in experiment [2].

In the case of `O=C(Nc1cc(Nc2cccc(Cl)c2)ncn1)c1ccc(F)cc1`, the inhibition was 4.2% in experiment [1] and -0.6% in experiment [2].

Regarding `COc1ccc(Nc2cc(NC(=O)/C=C/c3ccccc3)ncn2)cc1`, the inhibition in experiment [1] stood at 8.7%; in experiment [2], 9.3%.

`COc1cccc(Nc2cc(NC(=O)CCC(=O)O)ncn2)c1`: the inhibition came to 0.5% in experiment [1] and 12.4% in experiment [2].

Take `CC(C)OC(=O)CCC(=O)Nc1cc(Nc2ccc(C(=O)OC(C)C)cc2)ncn1`: the results for the inhibition in experiment [1] and in experiment [2] were -2.3% and 4.9%, respectively.

In the case of `Clc1ccc(Nc2cc(Nc3ccc(Cl)cc3)ncn2)cc1`, the inhibition in experiment [1] was -1.3%; in experiment [2], 8.5%.

Consider `Clc1cccc(Nc2cc(Nc3cccc(Br)c3)ncn2)c1`, for which the inhibition is -3.6% in experiment [1] and 20% in experiment [2].

As for `CN1CCN(c2ccc(Nc3cc(NC(=O)/C=C/c4ccc(F)cc4)ncn3)cc2)CC1`, the inhibition in experiment [1] was -5.4%; in experiment [2], 21.8%.

With `CCOC(=O)CCC(=O)Nc1cc(Nc2ccc(S(N)(=O)=O)cc2)ncn1`, the inhibition in experiment [1] was -3.6%; in experiment [2], 7.7%.

Consider `CN1CCN(c2ccc(Nc3cc(NC(=O)CCC(=O)O)ncn3)cc2)CC1`, for which the inhibition in experiment [2] is 18.8%.

Regarding `Fc1ccc(Nc2cc(Nc3ccc(Cl)cc3)ncn2)cc1`, the results for the inhibition in experiment [1] and in experiment [2] were 1.8% and 6.1%, respectively.

`COc1cccc(Nc2cc(Nc3ccc(Cl)cc3)ncn2)c1`: the inhibition is -4% in experiment [1] and 12.8% in experiment [2].

As to `O=C(Nc1cc(Nc2cccc(Cl)c2)ncn1)c1ccccc1`, the inhibition in experiment [1] was -5.8%; in experiment [2] it was -6.2%.

In the case of `O=C(O)CCC(=O)Nc1cc(Nc2cccc(C(=O)O)c2)ncn1`, in experiment [2], the inhibition stood at 10.9%.

As for `O=C(/C=C/c1ccc(F)cc1)Nc1cc(Nc2ccc(Cl)cc2)ncn1`, the inhibition worked out at 3.1% in experiment [1] and 10.1% in experiment [2].

As for `O=C(Nc1cc(Nc2ccc(N3CCOCC3)cc2)ncn1)c1ccc(F)cc1`, the results for the inhibition in experiment [1] and in experiment [2] were 3.5% and 1.7%, respectively.

As to `COc1ccc(/C=C/C(=O)Nc2cc(Nc3cccc(Br)c3)ncn2)cc1`, the values for the inhibition in experiment [1] and in experiment [2] were -5.4% and 8.5%, respectively.

With `O=C(O)CCC(=O)Nc1cc(Nc2cccc(Cl)c2)ncn1`, the results for the inhibition in experiment [1] and in experiment [2] were -3.6% and 0.6%, respectively.

With `CCOC(=O)CCC(=O)Nc1cc(Nc2cc(OC)ccc2OC)ncn1`, the inhibition in experiment [1] was -8.8%; in experiment [2], 9.7%.

As for `CCOC(=O)CCC(=O)Nc1cc(NCCc2cccs2)ncn1`, the inhibition in experiment [2] turned out to be 13.6%.
